GalR3 antag – blocks the human galanin receptor 3; HEK293 GalR3-CNG cAMP membrane potential fluorescence; galR3 body fused to GalR1 C-terminus; AID 651719; O60755; inhibition, % at 3 µM; actives 0.44% (n = 360,000);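 active means inhibition above the screen-wide average plus 3 SD, cut at about 13% in these data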;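 further: forskolin and galanin both at EC90 stimulate the cells; cAMP rise reported by CNG channel membrane potential dye signal; 0% = forskolin plus galanin with DMSO and 100% = forskolin alone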
Target sequence (O60755 1-299 limits assumed): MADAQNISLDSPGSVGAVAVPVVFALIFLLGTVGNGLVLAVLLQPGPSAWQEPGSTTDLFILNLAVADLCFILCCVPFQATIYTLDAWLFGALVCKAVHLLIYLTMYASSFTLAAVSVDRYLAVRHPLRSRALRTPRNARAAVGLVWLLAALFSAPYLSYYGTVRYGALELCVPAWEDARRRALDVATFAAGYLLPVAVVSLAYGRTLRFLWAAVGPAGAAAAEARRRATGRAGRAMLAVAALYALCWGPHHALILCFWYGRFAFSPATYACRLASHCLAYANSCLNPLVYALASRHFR
CHT PAM – human CHT allosteric activation | CHT-expressing cells, membrane potential dye, choline EC20; hits give high values; LV-AA mutant CHT in HEK293 cells | B-score at 10 µM | actives 0.49% (n = 310,000);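 active means initial fluorescence not abnormally high and integrated response B-score, plate-corrected, over 3 SD above library mean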
NR2E3 ag-1 – activates human photoreceptor nuclear receptor NR2E3; actives 0.12% (n = 320,000); Q9Y5X4; GST-NR2E3/biotin-RetCOR TR-FRET, 1536-well; inhibition of corepressor binding, % at 4.78 µM;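 active means percent inhibition above the cutoff of mean plus 3 SD of all tested compounds, set per screening campaign, cut at about 20% in these data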;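 further: 0% = DMSO wells and 100% = biotin wells as full block of FRET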
Target sequence (Q9Y5X4 whole entry, looked up): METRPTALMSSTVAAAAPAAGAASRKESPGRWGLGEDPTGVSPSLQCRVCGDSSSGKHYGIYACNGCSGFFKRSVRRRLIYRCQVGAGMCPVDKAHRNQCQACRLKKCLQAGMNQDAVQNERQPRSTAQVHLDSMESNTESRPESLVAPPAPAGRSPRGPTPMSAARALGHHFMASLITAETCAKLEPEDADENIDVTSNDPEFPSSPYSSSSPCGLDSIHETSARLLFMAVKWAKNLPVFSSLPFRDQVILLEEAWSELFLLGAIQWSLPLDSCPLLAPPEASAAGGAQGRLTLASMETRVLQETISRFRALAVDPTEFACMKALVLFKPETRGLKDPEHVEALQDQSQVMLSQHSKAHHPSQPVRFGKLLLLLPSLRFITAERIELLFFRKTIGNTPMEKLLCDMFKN
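system = GST-tagged NR2E3 plus biotinylated RetCOR corepressor | input = 1.35 nM GST-NR2E3 | also added = 7 nM biotin-RetCOR | schedule = 5 h incubation at 4 °C | measured by = TR-FRET with europium anti-GST and streptavidin-D2, 340 nm excitation | read-out = percent loss of FRET ratio relative to control wells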
NR2E3 ag-2 – activates human NR2E3 receptor | Q9Y5X4 | CHO-S Gal4-NCOR/VP16-NR2E3 two-hybrid, luciferase | inhibition of corepressor binding, % at 3.98 µM | actives 0.35% (n = 360,000) | AID 602229;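 active means inhibition above the mean of all tested compounds plus 3 SD, cut at about 70% in these data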;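 further: 0% = DMSO with NR2E3 transfected cells and 100% = cells lacking NR2E3 construct; higher means lower luciferase signal from less NR2E3 corepressor binding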
CHT inh – human CHT choline transport inhibition. CHT-expressing cells, membrane potential dye, choline response; hits give low values. B-score at 10 µM. actives 0.86% (n = 310,000). AID 488975;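 active means B-score over 3 SD under the library average, and starting fluorescence ratio not unusually high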;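 further: choline stimulus applied at its EC90 after an EC20 pre-addition; B-score computed on integrated fluorescence ratio after choline addition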
NR2F2 inh – inhibitors of human COUP-TFII (NR2F2); P24468; HEK293T NGFI-A luciferase reporter, luminescence; inhibition, % at 8.6 µM; actives 0.7% (n = 370,000);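 active means inhibition above a per-plate cutoff, mean inhibition of test wells between control levels plus 3 SD, cut at about 38% in these data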;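 further: cells cotransfected with COUP-TFII expression vector driving the NGFI-A reporter; 0% = median of COUP-TF2 test wells and 100% = reporter-only cells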
NR2E3 ag confirm – confirmation of human NR2E3 agonists; shares compounds with NR2E3 ag-2; CHO-S mammalian two-hybrid NR2E3-NCOR, luciferase luminescence; inhibition, % at 3.98 µM; actives 51% (n = 2,300); AID 624378;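 active means average inhibition above a cutoff equal to the mean inhibition of all tested compounds plus one SD, cut at about 70% in these data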;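 further: 0% = DMSO in NR2E3 cells and 100% = DMSO in cells lacking NR2E3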
VP16 counter – reduces GAL4-VP16 reporter signal in NR2E3 counterscreen | shares compounds with NR2E3 ag-2 | CHO-S GAL4-VP16 luciferase reporter, luminescence | inhibition, % at 3.98 µM | actives 29% (n = 2,300);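 active means mean inhibition above a cutoff equal to the average over all tested compounds plus one standard deviation, cut at about 70% in these data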;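 further: luciferase from a UAS reporter driven by GAL4-VP16 transactivation; 0% = DMSO with VP16-transfected cells and 100% = DMSO with cells lacking VP16; higher means less reporter light so more repression of VP16 activity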
The depositor's hits bear a star. Only some compounds are listed: those with a hit (about 2.3% of all), similar ones and a draw of the others.

COC(/C(=N/O)c1ccc(Cl)cc1)c1ccccc1 (stereo not given) was read as GalR3 antag -12.5, CHT PAM inactive, NR2E3 ag-1 3.3, NR2E3 ag-2 58.8, CHT inh inactive, NR2F2 inh 4.1, NR2E3 ag confirm 83.3* and VP16 counter 58.1.
For CC1(c2ccc3ccccc3c2)NC(=O)N(CC(=O)N2CCN(Cc3ccccc3)CC2)C1=O (stereo not given) the results were NR2E3 ag-1 2.2, NR2E3 ag-2 64.4, NR2E3 ag confirm 70.2* and VP16 counter 57.1.
Screening O=C(CCCCCN1C(=O)C2C3C=CC(C3)C2C1=O)Nc1cc(F)cc(F)c1 (stereo not given) returned NR2F2 inh 30.6.
For CCN(CC)C(=O)c1cccc(-c2csc(C(C)(O)c3ccc(F)c(F)c3)n2)c1 (stereo not given) the results were NR2E3 ag-2 51.2, NR2E3 ag confirm 41.8 and VP16 counter 39.1.
For c1ccc(CCSc2nnc(-c3cccnc3)n2Cc2ccccc2)cc1 the results were NR2F2 inh -4.8.
For Cn1nnnc1Sc1ncnc2scc(-c3ccccc3C(F)(F)F)c12 the results were GalR3 antag 1.3, NR2E3 ag-1 0.6, NR2E3 ag-2 58.4, NR2F2 inh -32.0, NR2E3 ag confirm 45.3 and VP16 counter 50.2.
`Nc1c(N2CCCC2)cc(Cl)c2nonc12` gave CHT PAM inactive, NR2E3 ag-1 1.5, NR2E3 ag-2 -4.9 and CHT inh inactive.
Cc1ccc(Cc2cnc(N3C(=N)SC(C)C3=O)s2)cc1 (stereo not given) was read as GalR3 antag -5.0, CHT PAM inactive, NR2E3 ag-1 -1.1, NR2E3 ag-2 101.5*, CHT inh inactive, NR2F2 inh -5.9, NR2E3 ag confirm 100.6* and VP16 counter -3.0.
`Cc1ccnc(SCc2cc(=O)c(OC(=O)c3ccc(C#N)cc3)co2)n1` gave NR2F2 inh 25.9.
`Clc1ccc(CNC2CCN(Cc3ccccc3)CC2)cc1` gave GalR3 antag -10.2, CHT PAM inactive, NR2E3 ag-1 0.2, NR2E3 ag-2 -4.0, CHT inh inactive and NR2F2 inh 5.2.
For Cc1ccnc2c1ccc1c(C)ccnc12 the results were NR2E3 ag-1 2.1, NR2E3 ag-2 78.2*, NR2E3 ag confirm 43.1 and VP16 counter 9.7.
For Cc1cc(C(=O)NNc2ccc(Cl)cc2)no1 the results were GalR3 antag -4.7, CHT PAM inactive, NR2E3 ag-1 1.5, NR2E3 ag-2 64.3, CHT inh inactive, NR2F2 inh -6.8, NR2E3 ag confirm 33.9 and VP16 counter 6.0.
Screening c1ccc(CNc2nc(NCc3ccccc3)c3sccc3n2)cc1 returned GalR3 antag -9.5, NR2E3 ag-2 62.5, NR2F2 inh 4.1, NR2E3 ag confirm 73.7* and VP16 counter 60.7.
Screening COc1ccccc1CNc1nc(NCc2ccccc2F)c2sccc2n1 returned NR2E3 ag-2 81.7*, NR2E3 ag confirm 94.1* and VP16 counter 76.3*.
For CC(=O)CC[C@H]1CC[C@]2(CCCN(C(=O)c3ccc4ccccc4n3)C2)O1 the results were NR2F2 inh -9.1.
Screening COc1ccccc1CNc1nc(NCc2ccccc2)nc2ccsc12 returned GalR3 antag -5.6, NR2E3 ag-2 61.6, NR2F2 inh 1.8, NR2E3 ag confirm 51.9 and VP16 counter 48.8.
Screening Cc1nn(Cc2ccc(Cl)cc2)c(C)c1NC(=O)c1cc(-c2ccc3c(c2)OCO3)on1 returned GalR3 antag -8.2, CHT PAM inactive, NR2E3 ag-1 -1.4, NR2E3 ag-2 57.9, CHT inh inactive, NR2F2 inh -10.8, NR2E3 ag confirm 74.5* and VP16 counter 51.4.
Screening Cn1c(=O)c2c(nc(NCc3ccco3)n2C)n(C)c1=O returned GalR3 antag -7.9, CHT PAM inactive, NR2E3 ag-1 0.6, NR2E3 ag-2 10.0, CHT inh inactive and NR2F2 inh -21.0.
Screening COc1ccc(Cn2c(-c3ccc(C)cc3)nc3c(c(=O)c4ccccc4n3C)c2=O)cc1 returned GalR3 antag -2.4, CHT PAM inactive, NR2E3 ag-1 2.8, NR2E3 ag-2 -6.4, CHT inh inactive and NR2F2 inh 10.3.
O=C1CCC[C@H]2C[C@H](NCc3cccs3)CC[C@]23CCCN13 was read as NR2F2 inh 8.3.
For COc1ccc(CCN2C(=O)C(O)=C(C(C)=O)C2c2ccccc2OC)cc1OC (stereo not given) the results were GalR3 antag -3.3, CHT PAM inactive, NR2E3 ag-1 1.6, NR2E3 ag-2 -5.7, CHT inh inactive and NR2F2 inh -12.1.
Screening CCn1c(SCc2c(F)cccc2F)nc2sc3c(c2c1=O)CCCC3 returned NR2F2 inh -1.1.
Screening CCOC(=O)c1sc(NC(=O)c2cc(-c3ccc(C)cc3)nc3ccccc23)c(C#N)c1C returned GalR3 antag -1.2, CHT PAM inactive, NR2E3 ag-1 -0.1, NR2E3 ag-2 9.2, CHT inh inactive and NR2F2 inh 20.4.
For COCCCNC(=O)C[C@H]1C[C@@]2(C(=O)OC)C(=C[C@H](C3CCCC3)O[C@@H]2C)N(CCC2=CCCCC2)C1=O the results were NR2F2 inh -7.0.
`O=S(=O)(NCCN1CCOCC1)c1ccc(Oc2ccccc2Cl)cc1` gave GalR3 antag -7.6, CHT PAM inactive, NR2E3 ag-1 -2.0, NR2E3 ag-2 53.4, CHT inh inactive, NR2F2 inh 14.0, NR2E3 ag confirm 53.4 and VP16 counter 54.5.
`COc1cc(C(O)c2nc(-c3ccc(N(C)C)cc3)cs2)ccc1F` (stereo not given) gave NR2E3 ag-2 49.7, NR2E3 ag confirm 32.8 and VP16 counter 42.0.
